PABP1 MLLE inh: inhibitors of PABP1 MLLE–PAM2 peptide binding, primary screen, biochemical, fluorescence polarization, FITC-PAM2, GST-MLLE; inhibition, % at 20 µM; AID 588489, 2011; Polyadenylate-binding protein 1 (Homo sapiens), P11940; 360,000 tested, 0.36% active; in the data active = inhibition above about 35%, passing the limit was not always enough
Target sequence (P11940 whole entry, looked up): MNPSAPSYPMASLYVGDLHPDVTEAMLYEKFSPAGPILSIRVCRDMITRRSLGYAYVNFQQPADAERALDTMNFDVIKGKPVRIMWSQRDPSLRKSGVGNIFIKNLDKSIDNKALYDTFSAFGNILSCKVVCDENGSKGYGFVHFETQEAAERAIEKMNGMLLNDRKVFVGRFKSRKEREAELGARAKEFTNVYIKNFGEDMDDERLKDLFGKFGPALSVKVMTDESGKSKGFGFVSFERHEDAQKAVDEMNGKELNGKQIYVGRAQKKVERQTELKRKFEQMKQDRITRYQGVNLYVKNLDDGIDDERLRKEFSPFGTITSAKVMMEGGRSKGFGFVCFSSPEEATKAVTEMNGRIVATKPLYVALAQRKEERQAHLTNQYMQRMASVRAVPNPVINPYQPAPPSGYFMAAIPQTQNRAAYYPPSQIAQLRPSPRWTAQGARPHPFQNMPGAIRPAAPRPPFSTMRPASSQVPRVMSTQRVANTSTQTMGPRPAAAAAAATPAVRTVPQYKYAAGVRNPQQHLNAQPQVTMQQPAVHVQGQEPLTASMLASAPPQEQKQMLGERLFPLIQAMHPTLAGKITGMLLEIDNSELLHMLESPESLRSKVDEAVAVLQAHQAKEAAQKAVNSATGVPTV
eIF4H FP inh: human eIF4H binding inhibitors, primary screen, translation initiation inhibitor project, biochemical, uHTS, fluorescence polarization | eIF4H fluorescence polarization binding assay | inhibition, % at 35 µM | 290,000 tested, 0.94% active | AID 2012, 2009;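 also: calls also rest on retests at 20 µM and on dose response follow-up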
IMP-1 inh: IMP-1 metallo-beta-lactamase inhibitors, primary screen, biochemical, epi-absorbance readout, Pseudomonas aeruginosa enzyme; 290,000 tested, 0.45% active; metallo-beta-lactamase IMP-1 (Pseudomonas aeruginosa); purified IMP-1, nitrocefin hydrolysis, epi-absorbance fluorescence; inhibition, % at 5.6 µM;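 active = inhibition above the mean plus 3 SD of all compounds in the same screening run, cut at about 4.5% in these data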
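System: purified recombinant IMP-1 beta-lactamase. Medium: Zinc- and detergent-supplemented HEPES buffer, pH 7.1. Compound: one 5.6 µM dose […]. Schedule: 15 min preincubation plus 25 min reaction at 25 °C. Technique: Epi-absorbance fluorescence, 480 nm excitation, 530 nm emission.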
PABP polyA inh: PABP poly(A) RNA binding inhibitors, primary screen, biochemical, fluorescence polarization, uHTS. Polyadenylate-binding protein 1 (Homo sapiens), P11940. calls only at 35 µM. 290,000 tested, 1% active. AID 2014, 2009;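 also: calls also rest on retests at 20 µM and on dose response follow-up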
VIM-2 inhibitor: VIM-2 metallo-beta-lactamase inhibitors, primary screen, biochemical, epi-absorbance readout, Pseudomonas aeruginosa enzyme; inhibition, % at 5.6 µM; 290,000 tested, 0.89% active; purified VIM-2, nitrocefin hydrolysis, epi-absorbance fluorescence;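 active = inhibition above the mean of all tested compounds plus 3 SD, cutoff set per screening run, cut at about 7.5% in these data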;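 also: red hydrolysis product quenches plate fluorescence so inhibitors raise well fluorescence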
Large screens that a line does not name were inactive; ! = a repeat was not active. Shown are actives, neighbours in structure and some others; about 2.2% of the full set was active somewhere. Unless noted, no rule for the calls is given here.

O=C(COc1ccc2c3c(c(=O)oc2c1)CCCC3)NCCCN1CCOCC1	VIM-2 inhibitor 11
Cc1ccc(C(CC(=O)O)NC(=O)CCNC(=O)c2ccco2)cc1 (stereo not drawn)	none (no result: eIF4H FP inh, IMP-1 inh, PABP polyA inh, VIM-2 inhibitor)
CC(=O)c1ccc(NC(=O)CC2Nc3cccc4cccc(c34)NC2=O)cc1 (stereo not drawn)	eIF4H FP inh inconclusive, PABP polyA inh inconclusive
O=C1CCCC(=O)C1=C1SCCS1	none
COC(=O)CSc1nc2sc3c(c2c(=O)n1-c1ccc(OC)cc1)CCN(C)C3	IMP-1 inh 5.8
Cc1ccc(NC(=O)c2cc3ccccc3oc2=O)cc1S(=O)(=O)N(C)C	PABP polyA inh active
CC(C)N(C(=O)CSc1nnc(NC(=O)c2cccs2)s1)C(C)C	VIM-2 inhibitor 10.0
COc1ccc(C2C3=C(CCCC3=O)N(CC(=O)O)C3=C2C(=O)CCC3)cc1Cl	none
O=C1/C(=C\c2ccc(Br)o2)SC(=Nc2ccccc2)N1c1ccccc1	eIF4H FP inh 55.0, PABP polyA inh active
Cc1cc(C(=O)CSc2nc3ccccc3[nH]2)c(C)n1CC1CCCO1 (stereo not drawn)	none
O=C(CNC(=O)c1ccccc1)NCC(O)c1ccc([N+](=O)[O-])cc1 (stereo not drawn)	none
Cn1c(=O)c2c(nc(Oc3ccccc3Br)n2C)n(C)c1=O	VIM-2 inhibitor 10.0
Oc1[nH]c(N=C2N=c3ccccc3=N2)c2ccccc12	eIF4H FP inh 80, PABP polyA inh active
Nc1ccc(Nc2ccccc2)c(S(=O)(=O)O)c1	eIF4H FP inh 95, PABP polyA inh active
O=C(CC(Sc1ccc(Br)cc1)C(=O)O)c1ccc(F)cc1 (stereo not drawn)	PABP1 MLLE inh 39
Cc1nc2ccccc2c(=O)n1/N=C/c1ccco1	none
Cc1nn(-c2ccccc2)c2sc(-c3nnc(SCC(=O)O)o3)cc12	none
Cc1ccc(NC(=S)c2ccc3ccccc3n2)c(C)c1	PABP1 MLLE inh 36
O=C(c1ccc(F)cc1)[C@@H]1[C@@H](C(=O)c2ccccc2)[C@@]2(C(=O)Nc3ccccc32)[C@H]2c3ccccc3C=CN12	eIF4H FP inh 51 (no result: PABP1 MLLE inh)
CC(=O)c1cn(CC(=O)NCc2ccco2)c2ccccc12	none
O=C(CSc1nc2ccccc2c(=O)n1-c1ccccc1)N1CCc2ccccc2C1	none
COc1ccccc1-n1c(C)c2c(OC)cccc(=O)c2c1C	VIM-2 inhibitor 9.2
Cc1[nH]n(-c2ccccc2)c(=O)c1/C=N/n1c(C)nc2ccccc2c1=O	PABP polyA inh active
CCc1ccc(C2C(C#N)=C(N)C(C#N)(C#N)C3=CCC(C(C)(C)C)CC32)cc1 (stereo not drawn)	eIF4H FP inh 84
c1cc(CNc2ccc3c(c2)OCO3)ccn1	PABP1 MLLE inh 80
Cc1cc(C(=O)COC(=O)c2ccco2)c(C)n1Cc1ccco1	none
CC(=O)Nc1c(-c2ccccc2)nc2ccc(Cl)cn12	none (no result: eIF4H FP inh, IMP-1 inh, PABP polyA inh, VIM-2 inhibitor)
CCCc1cc(=O)oc2c(CNc3ccc(OCC)cc3)c(O)ccc12	IMP-1 inh 5.8, PABP polyA inh active
Cc1nc(NC(=S)Nc2ccccc2)sc1C	PABP1 MLLE inh 37
CCCc1cc(C(=O)Nc2ccc(C(=O)c3ccc(C)cc3)cc2)n(C)n1	none
Brc1ccc(CSc2ccc3nnc(-c4cccnc4)n3n2)cc1	none
O=C(O)C1Nc2c(Cl)cc(Cl)c(Cl)c2C2C=CCC12 (stereo not drawn)	none (no result: eIF4H FP inh, PABP polyA inh)
Cc1nc(NCc2ccco2)c2c3c(sc2n1)CCC3	none
OCCNCc1cccc(-c2ccccc2)c1O	none (no result: eIF4H FP inh, IMP-1 inh, PABP polyA inh, VIM-2 inhibitor)
Cc1cccc(N2C(=O)c3cccc4c(N(C)CCO)ccc(c34)C2=O)c1	eIF4H FP inh inconclusive, IMP-1 inh 5.1, PABP polyA inh inconclusive
O=C(/C=C/c1cccc([N+](=O)[O-])c1)Nc1ccc(NC(=O)c2cccs2)cc1	PABP polyA inh active
CCOc1ccc(NC(=O)CC2SC(=O)N(c3ccccc3)C2=O)cc1 (stereo not drawn)	none
COc1ccc(CCNCC(=O)Nc2ccc(C)c(S(=O)(=O)N(C)C)c2)cc1	eIF4H FP inh active, PABP polyA inh active
CCn1c(SCC(=O)OC)nc2sc3c(c2c1=O)CCC3	eIF4H FP inh 72
CCCNC(=O)c1ccc2c(=O)n(Cc3ccco3)c(=S)[nH]c2c1	eIF4H FP inh 91, PABP polyA inh active
CCCNC(=O)OCC12CC3CC(CC(C3)C1)C2	none
CCOC(=O)CC(NS(=O)(=O)c1ccc2[nH]cc(C(=O)O)c(=O)c2c1)c1ccc(OCC)c(OC)c1 (stereo not drawn)	eIF4H FP inh 79, PABP polyA inh active
CCOC(=O)CNc1c(-c2ccc(O)cc2)nc2ccc(Cl)cn12	eIF4H FP inh 79.5, PABP polyA inh active
COc1ccc(N=C2SC(CC(=O)Nc3ccccc3)C(=O)N2CC2CCCO2)cc1 (stereo not drawn)	none
COc1ccccc1NC(=O)CSc1nc(=O)n(CCN2CCOCC2)c2c1CCC2	none (no result: eIF4H FP inh, IMP-1 inh, PABP polyA inh, VIM-2 inhibitor)
COc1ccc(NC(=S)c2ccc3ccccc3n2)cc1	PABP1 MLLE inh 38
Cc1ccc(/C=c2/sc3n(c2=O)CCCN=3)o1	none
N#CC1=C(N)N=C(SCc2cccc3ccccc23)C(C(N)=O)C12CCCCC2 (stereo not drawn)	PABP1 MLLE inh 40
CCSc1nc(N)c(C#N)c(-c2ccco2)c1C#N	IMP-1 inh 4.5
Cc1ccc(NC(=O)c2cc(N3C(=O)C=CC3=O)ccc2Cl)cc1C	eIF4H FP inh inconclusive, PABP polyA inh active
C/C(N)=C(/C#N)C(=O)CN1C(=O)NC(Cc2c[nH]c3ccccc23)C1=O (stereo not drawn)	eIF4H FP inh 57
COc1ccc(/C=C/C(=O)NC(=S)Nc2ccc(S(=O)(=O)Nc3cc(OC)ncn3)cc2)cc1	none
Cc1cc(C(=O)CSc2nc3ccccc3o2)c(C)n1CC1CCCO1 (stereo not drawn)	eIF4H FP inh 52, PABP polyA inh active
CC1CN(c2nc3ccccc3nc2C(C#N)C(=O)NCc2ccc3c(c2)OCO3)CC(C)O1 (stereo not drawn)	PABP polyA inh active
Cc1nc2ccccc2c(=O)n1/N=C/c1ccccc1O	none
C[C@H]1CN([C@@H](C)CO)C(=O)c2cc(Br)cnc2O[C@@H]1CN(C)S(=O)(=O)c1cn(C)cn1	none (no result: eIF4H FP inh, IMP-1 inh, PABP polyA inh, VIM-2 inhibitor)
COc1ccc(-c2cc(-c3ccccc3)nc(N3CCCC3)n2)cc1OC	IMP-1 inh 4.8
CCc1ccccc1NC(=O)CCS(=O)(=O)c1ccc(Br)cc1	IMP-1 inh 34.2
CC(=O)c1cccc(S(=O)(=O)NC2CC2)c1	none
CCn1c(SCC(=O)O)nc2sc3c(c2c1=O)CCC3	none
COc1cc(-c2nnc3sc(-c4ccco4)nn23)cc(OC)c1OC	none
C=CCn1c(SCC(=O)N2CCCC2)nc2scc(-c3cccs3)c2c1=O	none
Cc1cccc(C)c1NC(=O)CSc1nnc(-c2ccco2)c(-c2ccco2)n1	eIF4H FP inh 100, PABP polyA inh active

Assay outcomes from PubChem.
